Assay results reported in ChEMBL document CHEMBL2163314, “Potent aminocyclitol glucocerebrosidase inhibitors are subnanomolar pharmacological chaperones for treating gaucher disease” (J Med Chem, 2012).
Substitutions are numbered along the chain they refer to. Each block holds one molecule with its values, some of them ahead of it. The source made the active and inactive calls. No cut-off for these calls is given here.

What was measured:
[1] = Agonist activity at glucosylceramidase […] mutant in lymphoblast obtained from Gaucher disease patient using 4-methylumbelliferyl-beta-D-glucopyranoside as substrate preincubated at 100 nM for 3 days measured 2 hrs post substrate addition by fluorescence assay relative to untreated control; assay type: functional, Homo sapiens
Procedure, shortened: (§1)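 Homozygous L444P GD type 2 patient-derived lymphoblasts (GM08752) in RPMI-1640 with 15% FBS, seeded at 2 × 10^5 cells/well and exposed to compound for 3 days. Cells were washed with PBS and sonicated in water. Homogenate was assayed with 6 mM 4-methylumbelliferyl-β-D-glucopyranoside in 0.1 M citrate phosphate, pH 5.2, with 0.25% taurocholate and 0.1% Triton X-100, for 2 h at 37 °C. Fluorescence read at 355/460 nm, normalized to untreated cells, triplicate.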

[2] = target: T1, Beta-galactosidase (Homo sapiens) (UniProt P16278); assay: Inhibition of lysosomal beta-galactosidase in human fibroblast at 5 uM after 24 hrs
T1 sequence (whole entry): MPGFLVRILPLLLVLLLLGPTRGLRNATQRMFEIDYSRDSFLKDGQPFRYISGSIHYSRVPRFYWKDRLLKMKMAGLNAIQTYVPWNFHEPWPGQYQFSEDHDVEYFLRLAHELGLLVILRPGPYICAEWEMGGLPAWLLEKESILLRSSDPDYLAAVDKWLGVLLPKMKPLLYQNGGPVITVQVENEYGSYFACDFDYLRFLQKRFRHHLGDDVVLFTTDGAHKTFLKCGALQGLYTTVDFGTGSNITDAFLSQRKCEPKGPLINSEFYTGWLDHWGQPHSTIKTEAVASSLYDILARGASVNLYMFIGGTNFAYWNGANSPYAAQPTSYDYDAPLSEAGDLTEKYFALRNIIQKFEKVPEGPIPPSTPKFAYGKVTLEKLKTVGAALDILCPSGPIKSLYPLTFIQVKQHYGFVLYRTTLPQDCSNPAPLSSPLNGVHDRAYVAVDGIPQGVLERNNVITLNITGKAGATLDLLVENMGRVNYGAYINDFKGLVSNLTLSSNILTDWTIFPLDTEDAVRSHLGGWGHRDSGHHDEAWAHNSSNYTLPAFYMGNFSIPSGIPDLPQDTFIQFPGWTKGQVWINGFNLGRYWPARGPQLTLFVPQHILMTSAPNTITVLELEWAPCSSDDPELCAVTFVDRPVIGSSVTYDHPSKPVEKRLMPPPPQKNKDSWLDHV

[3] = target: T2, Lysosomal acid glucosylceramidase (Homo sapiens, UniProt P04062); assay: Inhibition of lysosomal beta-glucosidase in human fibroblast using 4-methylumbelliferyl-beta-D-glucopyranoside as substrate preincubated for 24 hrs before substrate addition measured after 2 hrs by fluorometry
T2 sequence (P04062 whole entry): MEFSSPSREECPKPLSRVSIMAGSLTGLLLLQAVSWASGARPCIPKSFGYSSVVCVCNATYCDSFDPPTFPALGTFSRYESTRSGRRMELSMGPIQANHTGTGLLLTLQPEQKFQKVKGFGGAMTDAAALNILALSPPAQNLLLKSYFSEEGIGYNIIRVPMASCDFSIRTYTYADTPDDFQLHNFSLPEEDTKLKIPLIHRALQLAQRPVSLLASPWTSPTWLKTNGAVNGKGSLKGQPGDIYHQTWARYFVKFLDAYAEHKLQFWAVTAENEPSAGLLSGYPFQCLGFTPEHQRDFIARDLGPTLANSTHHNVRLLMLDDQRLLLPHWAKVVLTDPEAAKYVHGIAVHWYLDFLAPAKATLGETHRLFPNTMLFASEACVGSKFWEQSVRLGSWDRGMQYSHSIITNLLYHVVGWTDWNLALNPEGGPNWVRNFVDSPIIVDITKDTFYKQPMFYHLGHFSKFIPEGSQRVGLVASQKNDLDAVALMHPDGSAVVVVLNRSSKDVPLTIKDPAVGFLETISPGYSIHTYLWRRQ
Procedure, shortened: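 Wild-type human fibroblasts (DMEM, 10% FBS; passages 14–30) plated overnight, then compound in fresh medium for 24 h at 37 °C, 5% CO2. Intact washed monolayers given PBS plus 200 mM acetate pH 4.0 and 5 mM 4-MU-β-glucoside, 37 °C for 2 h. Stopped by lysis in glycine/NaOH pH 10.6. Fluorescence at 355/460 nm; triplicate.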

[4] = test system: T3, Lysosomal acid glucosylceramidase (Homo sapiens), P04062 [N409S]; assay: Agonist activity at glucosylceramidase N370S mutant in lymphoblast obtained from Gaucher disease patient using 4-methylumbelliferyl-beta-D-glucopyranoside as substrate preincubated at 1 nM for 3 days measured 2 hrs post substrate addition by fluorescence assay relative to untreated control; assay type: functional
T3 sequence (whole entry): T2 sequence (P04062 whole entry) with N409S
Procedure, shortened: (§2)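 Patient-derived N370S homozygous lymphoblasts (RPMI-1640, 15% FBS, 37 °C, 5% CO2; passages 5–16) seeded at 2 × 10^5 cells/well, exposed to compound for 3 days. Cells washed in PBS and lysed in water by sonication. Homogenate incubated with 6 mM 4-MU-β-glucoside in 0.1 M citrate phosphate pH 5.2 with 0.25% taurocholate and 0.1% Triton X-100, 37 °C, 2 h. Fluorescence read at 355/460 nm; activity normalized to untreated cells; triplicate.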

[5] = test system: T3, Lysosomal acid glucosylceramidase (Homo sapiens), P04062 [N409S]; assay: Agonist activity at glucosylceramidase N370S mutant in lymphoblast obtained from Gaucher disease patient using 4-methylumbelliferyl-beta-D-glucopyranoside as substrate preincubated at 1 uM for 3 days measured 2 hrs post substrate addition by fluorescence assay relative to untreated control; assay type: functional; procedure, shortened: as §2
[6] = Agonist activity at glucosylceramidase […] mutant in lymphoblast obtained from Gaucher disease patient using 4-methylumbelliferyl-beta-D-glucopyranoside as substrate preincubated at 1 uM for 3 days measured 2 hrs post substrate addition by fluorescence assay relative to untreated control; assay type: functional, Homo sapiens; procedure, shortened: as §1
[7] = Agonist activity at glucosylceramidase […] mutant in lymphoblast obtained from Gaucher disease patient using 4-methylumbelliferyl-beta-D-glucopyranoside as substrate preincubated at 50 nM for 3 days measured 2 hrs post substrate addition by fluorescence assay relative to untreated control; assay type: functional, Homo sapiens; procedure, shortened: as §1

SMILES: CCCCCCCCCO[C@H]1[C@@H](N)[C@H](O)[C@@H](O)[C@H](O)[C@H]1O.Cl
fold change (FC) [1]: 1.3

SMILES: CCCCCCCCCN[C@@H]1[C@H](O)[C@H](O)[C@@H](O)[C@H](O)[C@H]1O.Cl
fold change (FC) [1]: 1.2

inhibition [2]: inactive | IC50 [3]: 4.3 nM | fold change (FC) [4]: 1.9
SMILES: CCCCCCCCCN[C@H]1[C@H](O)[C@@H](O)[C@H](O)[C@@H](O)[C@H]1OCCCCCCCCC.Cl

inhibition [2]: < 16% | fold change (FC) [5]: 1.4 | inhibition [4]: 90%
SMILES: CCCCCCCCCN[C@H]1[C@H](O)[C@@H](O)[C@H](O)[C@@H](O)[C@@H]1OCCCCCCCCC.Cl

SMILES: CCCCCCCCCN[C@H]1[C@H](O)[C@@H](O)[C@H](O)[C@@H](O)[C@@H]1OC.Cl
fold change (FC) [6]: 1.5

inhibition [2]: < 16%
SMILES: CCCCCCCCCN(CCCCCCCCC)[C@@H]1[C@H](O)[C@H](O)[C@@H](O)[C@H](O)[C@H]1O.Cl

SMILES: CCCCCCCCCN[C@H]1[C@H](O)[C@@H](O)[C@H](O)[C@@H](O)[C@H]1OC.Cl
fold change (FC) [5]: 2 | fold change (FC) [7]: 1.4
